Active and inactive are the calls of the source. The rule behind the calls is not given here.
Assays:
[1] = Drug uptake in Sprague-Dawley rat plasma at 0.3 mg/kg, po qd administered via gavage measured 1 hr post last dose on day 14 by LC-MS/MS analysis; type: ADME, organism-based
[2] = Oral bioavailability in mouse at 10 mg/kg administered via gavage by LC-MS/MS analysis; type: ADME, organism-based; conditions: in vivo
Summary of the method: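 IV dosing used a solution in 75% PEG300:25% D5W for mouse and rat, and a solution in 20% PEG300, 5% solutol, 75% carbonate buffer pH 8 for dog. PO dosing used a suspension in 0.5% methylcellulose, 0.5% Tween80, 99% water for all three species.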

[3] = AUC (0 to 24 hrs) in Sprague-Dawley rat at 0.1 mg/kg, po qd administered via gavage measured on day 1 by LC-MS/MS analysis; type: ADME, organism-based; design: time < 24 hr, dose 0.1 mg/kg, route oral; conditions: in vivo
[4] = AUC (0 to 24 hrs) in Sprague-Dawley rat at 0.3 mg/kg, po qd administered via gavage measured on day 11 by LC-MS/MS analysis; type: ADME, organism-based; design: dose 0.3 mg/kg, time < 24 hr, route oral; conditions: in vivo
[5] = test system: Rattus norvegicus; assay: In vivo agonist activity at FXR in Sprague-Dawley rat assessed as induction of SHP mRNA level in liver at 0.3 mg/kg, po qd for 14 days measured 7 hrs post last dose on day 14 by qPCR analysis; type: functional, organism-based
[6] = AUC (0 to 24 hrs) in Sprague-Dawley rat at 0.03 mg/kg, po qd administered via gavage measured on day 1 by LC-MS/MS analysis; type: ADME, organism-based; design: time < 24 hr, dose 0.03 mg/kg, route oral; conditions: in vivo
[7] = Drug uptake in Sprague-Dawley rat liver at 1 mg/kg, po qd administered via gavage measured 7 hrs post last dose on day 14 by LC-MS/MS analysis; type: ADME, organism-based; conditions: read-out: Drug uptake
Summary of the method: (§1)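 Drug concentration in liver was quantified from tissue homogenates, so these are total levels. Unbound liver concentration was not determined.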

[8] = Cmax in Sprague-Dawley rat at 0.003 mg/kg, po qd administered via gavage measured on day 11 by LC-MS/MS analysis; type: ADME, organism-based; design: dose 0.003 mg/kg, route oral; conditions: in vivo
[9] = Protein binding in rat plasma at 0.01 to 0.05 mg/kg, po qd administered via gavage by LC-MS/MS analysis; type: ADME, organism-based; conditions: read-out: PPB
[10] = target: T1, G-protein coupled bile acid receptor 1 (Mus musculus, UniProt Q80SS6); assay: Agonist activity at mouse TGR5
T1 sequence (Q80SS6 whole entry): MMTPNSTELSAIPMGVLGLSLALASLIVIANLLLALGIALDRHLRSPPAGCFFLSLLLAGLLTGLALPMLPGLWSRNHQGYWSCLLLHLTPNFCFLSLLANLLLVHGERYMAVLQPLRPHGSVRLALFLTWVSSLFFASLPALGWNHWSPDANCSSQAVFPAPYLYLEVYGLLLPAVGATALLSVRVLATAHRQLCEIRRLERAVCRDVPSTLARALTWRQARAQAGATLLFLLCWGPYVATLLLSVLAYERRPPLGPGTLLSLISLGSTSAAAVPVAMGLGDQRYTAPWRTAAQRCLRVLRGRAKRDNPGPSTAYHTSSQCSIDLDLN

[11] = test system: Rattus norvegicus; assay: Dose normalized AUC (0 to 24 hrs) in Sprague-Dawley rat at 3 mg/kg, po qd administered via gavage measured on day 11 by LC-MS/MS analysis; type: ADME, organism-based; conditions: in vivo
[12] = AUC (0 to 24 hrs) in Sprague-Dawley rat at 0.1 mg/kg, po qd administered via gavage measured on day 11 by LC-MS/MS analysis; type: ADME, organism-based; design: time < 24 hr, dose 0.1 mg/kg, route oral; conditions: in vivo
[13] = test system: Rattus norvegicus; assay: Dose normalized AUC (0 to 24 hrs) in Sprague-Dawley rat at 0.03 mg/kg, po qd administered via gavage measured on day 11 by LC-MS/MS analysis; type: ADME, organism-based; conditions: in vivo
[14] = Drug uptake in Sprague-Dawley rat liver at 0.03 mg/kg, po qd administered via gavage measured 1 hr post last dose on day 14 by LC-MS/MS analysis; type: ADME, organism-based; conditions: read-out: Drug uptake; summary of the method: as §1

## O=C(O)c1cc(F)c2nc(N3C4CCC3CC(OCc3c(-c5ccccc5OC(F)(F)F)noc3C3CC3)C4)sc2c1 (centres undefined)
[1]
  concentration at 1 h: 6.84 nM
[2]
  bioavailability: 9.2%
[3]
  AUC(0-t) at 24 h: 0.041 µM·h
[4]
  AUC at 24 h: 0.19 µM·h
[5]
  Activity: Active
[6]
  AUC(0-t) at 24 h: 0.015 µM·h
[7]
  concentration at 7 h: 230 nM
[8]
  Cmax: 0.26 nM
[9]
  fraction unbound: 0.001
[10]
  EC50: > 10 µM
[11]
  AUC/dose: 563 nM·h
[12]
  AUC at 24 h: 0.08 µM·h
[13]
  AUC/dose: 658 nM·h
[14]
  concentration at 1 h: 11.9 nM
